Published values of several laboratories.
Lines come from different studies, so protocols differ.
Organism: Staphylococcus aureus
Read-out: microbial killing

| SMILES | test | test system | setting | MBC |
| --- | --- | --- | --- | --- |
| CCn1cc(C(=O)O)c(=O)c2cc(F)c(N3CCNCC3)cc21 | broth dilution | ATCC6538 | – | 2 µM |
| CCCC(=O)Oc1c(C)c(O)c(C(=O)/C=C/c2ccccc2)c(OC)c1C | broth dilution | ATCC25923 | – | > 5000 µg/mL |
| CCCCCCCCCCCCCC#CC(=O)O | – | – | – | 7.8 µg/mL |
| O=C(O)CN1C(=O)/C(=C/c2c3ccccc3c(-c3ccc(N(c4ccccc4)c4ccccc4)cc3)c3ccccc23)NC1=S | broth dilution | ATCC6538 | – | > 1000 µg/mL |
| Cc1c(NC(=O)CC2=NC(=O)CS2)c(=O)n(-c2ccccc2)n1C | broth dilution | – | – | 1 µg/mL |
| O=C1NC(=S)N/C1=C\c1c2ccccc2c(-c2ccc(N(c3ccccc3)c3ccccc3)cc2)c2ccccc12 | broth dilution | ATCC6538 | – | > 1000 µg/mL |
| O=C(O)c1cn(C2CC2)c2cc(N3CCNCC3)c(F)cc2c1=O | broth dilution | – | – | 0.5 µg/mL |
| COc1c(C)c(OC(=O)c2ccc(C)cc2)c(C)c(O)c1C(=O)/C=C/c1ccccc1 | broth dilution | ATCC25923 | – | > 5000 µg/mL |
| O=C(O)CN1C(=O)/C(=C/c2ccc(-c3ccc(N(c4ccccc4)c4ccccc4)cc3)cc2)NC1=S | broth dilution | ATCC6538 | – | 3.9 µg/mL |
| CCCCCCCCCC(=O)Oc1c(C)c(O)c(C(=O)/C=C/c2ccccc2)c(OC)c1C | broth dilution | ATCC25923 | – | > 5000 µg/mL |
| O=C(O)CN1C(=O)/C(=C/c2ccc(-c3ccc(N(c4ccccc4)c4ccccc4)cc3)c3ccccc23)SC1=S | broth dilution | ATCC43300 | – | > 1000 µg/mL |
| CCCCCCCCCCCC(=O)Oc1c(C)c(O)c(C(=O)/C=C/c2ccccc2)c(OC)c1C | broth dilution | ATCC25923 | – | > 5000 µg/mL |
| COc1cc(NC(C)CCCNC(=S)NCCCC(C)Nc2cc(OC)cc3cccnc23)c2ncccc2c1.Cl.Cl (stereo not drawn) | – | ATCC43300 MRSA | drug-resistant strain | 10 to 20 µg/mL |
| O=C(O)CN1C(=O)/C(=C/c2c3ccccc3c(-c3ccc(N(c4ccccc4)c4ccccc4)cc3)c3ccccc23)SC1=S | broth dilution | ATCC6538 | – | > 1000 µg/mL |
| COc1c(C)c(OS(=O)(=O)c2ccc3ccccc3c2)c(C)c(OS(=O)(=O)c2ccc3ccccc3c2)c1C(=O)/C=C/c1ccccc1 | broth dilution | ATCC25923 | – | > 5000 µg/mL |
| O=C(O)CN1C(=O)/C(=C/c2ccc(-c3ccc(N(c4ccccc4)c4ccccc4)cc3)c3ccccc23)NC1=S | broth dilution | ATCC43300 | – | > 1000 µg/mL |
| COc1c(C)c(OS(=O)(=O)c2ccc3ccccc3c2)c(C)c(O)c1C(=O)/C=C/c1ccccc1 | broth dilution | ATCC25923 | – | > 5000 µg/mL |
| CC(=O)NC[C@H]1CN(c2ccc(N3CCOCC3)c(F)c2)C(=O)O1 | broth dilution | ATCC6538 | – | > 64 µM |
| O=C1NC(=S)S/C1=C\c1ccc(-c2ccc(N(c3ccccc3)c3ccccc3)cc2)c2ccccc12 | broth dilution | ATCC43300 | – | > 1000 µg/mL |
| COc1c(C)c(OCc2ccccc2)c(C)c(O)c1C(=O)/C=C/c1ccccc1 | broth dilution | ATCC25923 | – | > 5000 µg/mL |
| CC1CCN(CCCN2/C(=C/c3cc[n+](C)c4ccccc34)Sc3ccccc32)CC1.[I-] | – | ATCC29213 | – | 16 µg/mL |
| O=c1[nH]cc(F)c(=O)[nH]1 | broth dilution | – | 48 h | 1 µg/mL |
| C=CCOc1c(C)c(O)c(C(=O)/C=C/c2ccccc2)c(OC)c1C | broth dilution | ATCC25923 | – | > 5000 µg/mL |
| O=C1NC(=S)S/C1=C\c1ccc(-c2ccc(N(c3ccccc3)c3ccccc3)cc2)cc1 | broth dilution | ATCC43300 | – | > 1000 µg/mL |
